Results taken from article PMC11621760 (Proceedings of the National Academy of Sciences of the …, 2024).

Assays:
AR [1] = target: T1, AR (Homo sapiens, UniProt P10275); assay: AR transcriptional assays of the triazole series; format: cell-based; settings: SI Fig. S1B/C
T1 sequence (P10275 1-920): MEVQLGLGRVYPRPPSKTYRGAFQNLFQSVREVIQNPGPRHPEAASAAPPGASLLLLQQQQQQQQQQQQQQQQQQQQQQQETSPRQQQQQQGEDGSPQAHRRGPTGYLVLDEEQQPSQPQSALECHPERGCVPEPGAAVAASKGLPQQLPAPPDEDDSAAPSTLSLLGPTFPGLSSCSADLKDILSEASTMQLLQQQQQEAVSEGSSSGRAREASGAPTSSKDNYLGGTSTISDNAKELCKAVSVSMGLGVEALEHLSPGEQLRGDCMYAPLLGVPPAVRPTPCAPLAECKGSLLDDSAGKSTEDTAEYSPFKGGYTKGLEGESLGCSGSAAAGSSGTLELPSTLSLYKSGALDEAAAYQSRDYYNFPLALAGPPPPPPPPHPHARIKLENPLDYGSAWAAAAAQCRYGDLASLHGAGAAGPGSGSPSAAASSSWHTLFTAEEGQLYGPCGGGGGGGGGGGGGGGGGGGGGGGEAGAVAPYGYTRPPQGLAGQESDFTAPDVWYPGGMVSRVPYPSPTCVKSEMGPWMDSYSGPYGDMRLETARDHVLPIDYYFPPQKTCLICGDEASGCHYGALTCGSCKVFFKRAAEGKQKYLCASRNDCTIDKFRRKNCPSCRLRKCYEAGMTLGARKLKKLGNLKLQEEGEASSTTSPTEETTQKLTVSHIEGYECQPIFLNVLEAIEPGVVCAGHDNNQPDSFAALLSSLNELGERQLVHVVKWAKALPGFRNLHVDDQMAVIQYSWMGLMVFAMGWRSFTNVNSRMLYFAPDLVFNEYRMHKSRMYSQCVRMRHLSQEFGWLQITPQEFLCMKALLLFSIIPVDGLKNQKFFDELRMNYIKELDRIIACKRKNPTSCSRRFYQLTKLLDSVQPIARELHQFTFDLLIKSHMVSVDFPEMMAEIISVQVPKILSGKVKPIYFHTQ

[2] = system: H3K27ac and AR 3D chromatin contacts; assay: AQuA-HiChIP; format: cell-based, human; settings: 24 h at 20 µM, LNCaP-AR
Method in brief: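 LNCaP-AR cells grown in DMEM, 10% FBS, penicillin-streptomycin-glutamine, 37 °C, 5% CO2. MNase-based HiChIP for AR and H3K27ac with medium-salt washes and mouse chromatin spike-in for absolute quantification (AQuA). Paired-end sequencing to at least 200 million reads. Loops were filtered by distance, minimum AQuA-CPM and connection number, merged into clusters, and ranked by summed short- and long-range contacts.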

hAR = target: T2, hAR (Homo sapiens, UniProt P10275); settings: radioligand binding
T2 sequence (P10275 669-920 limits assumed): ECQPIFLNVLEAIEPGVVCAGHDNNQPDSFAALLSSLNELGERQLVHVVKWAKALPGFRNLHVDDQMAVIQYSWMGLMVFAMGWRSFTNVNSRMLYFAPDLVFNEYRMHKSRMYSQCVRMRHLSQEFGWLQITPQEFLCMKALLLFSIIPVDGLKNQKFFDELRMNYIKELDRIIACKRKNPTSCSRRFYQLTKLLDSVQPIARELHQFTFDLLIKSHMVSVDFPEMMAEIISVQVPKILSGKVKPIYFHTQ

AR [3] = target: T1, AR; format: cell-based; settings: VCaP, CSS and 10 nM R1881
LNCaP-AR cells = assay: Cell growth; format: cell-based, human
22Rv1 cells = assay: Cell growth; format: cell-based, human
[4] = target: T3, progesterone receptor (PR) (Homo sapiens, UniProt P06401); assay: Radioligand binding assay, progesterone receptor
T3 sequence (P06401 1-933): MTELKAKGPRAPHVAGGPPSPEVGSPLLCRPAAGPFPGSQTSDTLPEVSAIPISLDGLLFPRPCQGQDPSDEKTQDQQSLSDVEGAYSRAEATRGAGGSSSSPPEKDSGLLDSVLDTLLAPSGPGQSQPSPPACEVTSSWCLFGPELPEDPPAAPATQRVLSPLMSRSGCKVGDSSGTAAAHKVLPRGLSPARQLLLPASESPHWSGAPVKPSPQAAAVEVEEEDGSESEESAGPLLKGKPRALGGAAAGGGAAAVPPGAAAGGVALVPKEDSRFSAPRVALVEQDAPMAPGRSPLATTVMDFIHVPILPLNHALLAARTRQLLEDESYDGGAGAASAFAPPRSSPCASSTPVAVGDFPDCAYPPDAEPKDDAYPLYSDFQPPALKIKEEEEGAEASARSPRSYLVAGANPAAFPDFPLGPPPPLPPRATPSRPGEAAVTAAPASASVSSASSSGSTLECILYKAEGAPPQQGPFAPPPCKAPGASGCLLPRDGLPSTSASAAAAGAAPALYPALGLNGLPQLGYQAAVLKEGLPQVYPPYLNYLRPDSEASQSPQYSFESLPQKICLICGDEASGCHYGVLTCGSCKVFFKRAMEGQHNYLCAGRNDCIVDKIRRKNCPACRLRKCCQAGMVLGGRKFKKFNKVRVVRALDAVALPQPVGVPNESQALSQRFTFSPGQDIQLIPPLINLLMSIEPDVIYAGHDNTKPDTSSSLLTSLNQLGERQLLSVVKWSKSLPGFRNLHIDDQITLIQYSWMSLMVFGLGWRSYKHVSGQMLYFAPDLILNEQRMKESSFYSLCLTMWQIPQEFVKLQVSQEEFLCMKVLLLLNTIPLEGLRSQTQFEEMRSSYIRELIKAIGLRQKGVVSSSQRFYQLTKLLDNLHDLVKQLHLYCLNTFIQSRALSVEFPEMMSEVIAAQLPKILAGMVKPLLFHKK
Method in brief: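 Eurofins Panlabs radioligand binding with steroid hormone receptors and their respective ligands. Buffer: 50 mM Tris-HCl, 0.8 M NaCl, 10% glycerol, 2 mM dithiothreitol, 0.1% BSA, 2% EtOH, pH 7.4. Receptor-ligand incubation, then 15 min with hydroxyapatite slurry. Samples filtered, filters washed three times and counted for specifically bound ligand. Log concentration series gave Ki and IC50.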

[5] = Parallel Artificial Membrane Permeability Assay; format: in vitro ADME; settings: pH 6.5
LAPC4 xenograft = LAPC4 xenograft growth in vivo; set-up: species or system mice; settings: 20 mg/kg via oral gavage, 42 days
GFP-AR [6] = target: T4, GFP-AR (Homo sapiens, UniProt P10275); assay: GFP-AR construct nuclear translocation in human cell lines; format: cell-based; settings: CSS
T4 sequence (P10275 1-920): T1 sequence (P10275 1-920)

[7] = Microsome metabolic assay; format: in vitro ADME; settings: in comparison to control compounds
[8] = Solubility / precipitation in solvents; format: physicochemical
GFP-AR [9] = target: T4, GFP-AR; format: cell-based; settings: murine 3108 cells expressing GFP-AR
[10] = once peak concentration is reached; cited from earlier work

**Q.** With `Cn1cc(-c2ccc(CN3C(=S)N(c4ccc(C#N)c(C(F)(F)F)c4)C(=O)C3(C)C)cc2)nn1` [15b] as the compound, how does the “anti-AR transcriptional activity (in words)” value (AR [1]) read?
**A.** Its value is “dramatic loss in activity”.

**Q.** For `CC1(C)C(=O)N(c2ccc(C#N)c(C(F)(F)F)c2)C(=S)N1Cc1ccc(-c2c[nH]nn2)cc1` [BG-15a], which “H3K27ac long-range contacts at AR loops” value [2] is on record?
**A.** The value was “decreased long-range acetylation contacts at AR loops”.

**Q.** What about the “AR binding affinity (in words)” value (hAR) of the same compound?
**A.** The value was “strong AR binding affinity”.

**Q.** And the “AR transcriptional activity (luciferase)” value (AR [3])?
**A.** Its value is “dose-dependent decrease of AR activity”.

**Q.** What about the “growth inhibition compared to enzalutamide” value (LNCaP-AR cells) of the same compound?
**A.** The value was “more efficacious in inhibiting growth compared to enzalutamide”.

**Q.** And the “growth inhibition compared to enzalutamide” value (22Rv1 cells)?
**A.** The value was “more efficacious in inhibiting growth compared to enzalutamide”.

**Q.** And the “binding affinity to the PR (in words)” value [4]?
**A.** Its value is “nanomolar range binding affinity”.

**Q.** And the “drug recovery and cell permeability (PAMPA)” value [5]?
**A.** Its value is “performed similarly to each other and enzalutamide”.

**Q.** And the tumor growth (LAPC4 xenograft)?
**A.** The tumor growth was “inhibition of tumor growth”.

**Q.** And the “AR nuclear translocation (GFP-AR construct)” value (GFP-AR [6])?
**A.** Its value is “consistently stimulated AR nuclear translocation”.

**Q.** What about the “microsomal half-life (in words)” value [7] of the same compound?
**A.** The value was “notably high half-life”.

**Q.** And the “solubility (in words)” value [8]?
**A.** The value was “limited”.

**Q.** What about the “AR translocation to the nucleus (nuclear to cytoplasmic ratio, dose response)” value (GFP-AR [9]) of the same compound?
**A.** The value was “induced nuclear translocation at doses 100 nM to 10 µM”.

**Q.** With `CC(O)(CS(=O)(=O)c1ccc(F)cc1)C(=O)Nc1ccc(C#N)c(C(F)(F)F)c1` (stereo not drawn) [bicalutamide] as the compound, how does the “H3K27ac long-range contacts at AR loops” value [2] read?
**A.** Its value is “decreased long-range acetylation contacts at AR loops”.

**Q.** For `CNC(=O)c1ccc(N2C(=S)N(c3ccc(C#N)c(C(F)(F)F)c3)C(=O)C2(C)C)cc1F` [Enzalutamide, enzalutamide], which half-life in patients [10] is on record?
**A.** The half-life in patients was “around 5 days”.
